{"data": "Experimental data pooled from the literature", "MTNR1B": "Melatonin receptor type 1B (MTNR1B, Homo sapiens, UniProt P49286)", "note": "Compare with care: the assays were run in different laboratories."}
{"SMILES": "O=C(NCCc1cccc2ccccc12)C1CCC1", "target": "MTNR1B", "test": "cAMP, agonist, TR-FRET", "measurement": "EC50", "result": "1660 nM"}
{"SMILES": "C=CC(=O)Nc1cccc(CN2C(=O)N(c3c(Cl)c(OC)cc(OC)c3Cl)Cc3cnc(NCCCCN(CC)CC)nc32)c1", "target": "Mitogen-activated protein kinase 7 (MAPK7, Homo sapiens, UniProt Q13164)", "test": "binding, competition with immobilised ligand", "measurement": "Kd", "result": "160 nM"}
{"SMILES": "Clc1ccc(CNc2cccc(-c3nnc[nH]3)c2)c(Br)c1", "target": "MTNR1B", "test": "cell-free assay", "measurement": "Ki", "result": "1410 nM"}
{"SMILES": "CCC(=O)NC1Cc2ccccc2C(c2ccccc2)C1 (centres unmarked)", "target": "MTNR1B", "test": "GTPγS binding, agonist, radiometric", "conditions": "cell membranes", "measurement": "EC50", "result": "1.58 nM"}
{"SMILES": "Cc1cc2nc3c(=O)[nH]c(=O)nc-3n(C[C@H](O)[C@H](O)[C@H](O)COP(=O)(O)OP(=O)(O)OC[C@H]3O[C@@H](n4cnc5c(N)ncnc54)[C@H](O)[C@@H]3O)c2cc1C", "target": "Protein PRRC2C (Homo sapiens, UniProt Q9Y520)", "test": "binding", "conditions": "lysate", "measurement": "Kd", "result": "23700 nM"}
{"SMILES": "C[C@H](C(=O)N[C@@H]1COc2ccccc2[C@H]1S(C)(=O)=O)c1ccc(F)cc1", "target": "Metabotropic glutamate receptor 7 (GRM7, Homo sapiens, UniProt Q14831)", "test": "cAMP, agonist, luciferase", "measurement": "EC50", "result": "28 nM"}
{"SMILES": "COc1ccc2c(c1)C(=O)C1(Cc3ccccc3C1)O2", "target": "Peptidyl-prolyl cis-trans isomerase NIMA-interacting 1 (PIN1, Homo sapiens, UniProt Q13526)", "test": "enzyme activity, inhibitor", "measurement": "Ki", "result": "100000 nM"}
{"SMILES": "Cc1cc(Nc2cc3ncccc3c(N[C@@H]3C[C@H]4CC[C@@H](C3)N4CCC#N)n2)n[nH]1", "target": "Death-associated protein kinase 1 (DAPK1, Homo sapiens, UniProt P53355)", "test": "binding, competition with immobilised ligand", "measurement": "Kd", "result": "96 nM"}
{"SMILES": "Nc1nc(NCc2ccc(Oc3ccccc3)cc2)nc(-c2c(F)cccc2CO)n1", "target": "MTNR1B", "test": "cell-free assay, radioligand", "measurement": "Ki", "result": "1100 nM"}
{"SMILES": "C=C1CC[C@@H]2[C@](C)(CO)[C@H](O)CC[C@@]2(C)[C@@H]1C/C=C1/C(=O)OC[C@H]1O", "target": "UDP-glucuronosyltransferase 2B7 (UGT2B7, Homo sapiens, UniProt P16662)", "test": "enzyme activity, inhibitor", "conditions": "pH 7.4", "measurement": "Ki", "result": "5700 nM"}
{"SMILES": "CCc1ccc2scc(CCNC(C)=O)c2c1", "target": "MTNR1B", "test": "cAMP, agonist, TR-FRET", "measurement": "EC50", "result": "39.8 nM"}
{"SMILES": "CC(=O)c1cc([N+](=O)[O-])c(Sc2cccc(Cl)c2Cl)s1", "target": "Cathepsin D (CTSD, Homo sapiens, UniProt P07339)", "test": "enzyme activity, inhibitor", "measurement": "EC50", "result": "> 50000 nM"}
{"SMILES": "CC(C)c1ccc(CNc2cccc(-c3nnc[nH]3)c2)cc1", "target": "MTNR1B", "test": "cell-free assay", "measurement": "Ki", "result": "3720 nM"}
{"SMILES": "COCC(CNC(C)=O)c1cccc2ccc(OC)cc12 (centres unmarked)", "target": "MTNR1B", "test": "β-arrestin recruitment, agonist", "measurement": "EC50", "result": "3.09 nM"}
